Experimental data pooled from the literature.
Lines come from different studies, so protocols differ.
MAOB: Amine oxidase [flavin-containing] B (MAOB, Homo sapiens, UniProt P27338)
HCK: Tyrosine-protein kinase HCK (HCK, Homo sapiens, UniProt P08631)

SMILES	target	observed	mode	method	tested at	quantity	result
NC/C(=C\F)COc1cccc(Cn2c(=S)[nH]c(=O)c3[nH]cnc32)c1	MAOB	enzyme activity	inhibitor	–	200 pM	inhibition	29.1%
O=C(Nc1ccc(F)c(Br)c1)c1ccc2c(c1)C(=O)NC2=O	MAOB	enzyme activity	inhibitor	–	1 µM	inhibition	97.3%
O=C(N[C@@H](CSCc1nc2cc([N+](=O)[O-])ccc2[nH]1)C(=O)NO)c1ccccc1	Lactoylglutathione lyase (GLO1, Homo sapiens, UniProt Q04760)	enzyme activity	inhibitor	–	1 µM	inhibition	13.6%
CC(=O)ON=C1C=CC(=C(C#N)c2ccccc2)C=C1	Receptor-interacting serine/threonine-protein kinase 3 (RIPK3, Homo sapiens, UniProt Q9Y572)	enzyme activity	inhibitor	ADP detection	20 µM	activity vs control	110%
COc1ccc2oc(-c3ccc4nc(N)oc4c3)c/c(=N\c3ccccc3NC(=O)CCN)c2c1	Phosphatidylinositol 3-kinase C2 domain-containing subunit gamma (PIK3C2G, Homo sapiens, UniProt O75747)	binding	–	–	1 µM	remaining binding	37%
Cc1cc(S(=O)(=O)N[C@H]2CC[C@H](CN3CCN(c4ccc(C5CCC(=O)NC5=O)cc4F)CC3)CC2)ccc1Nc1ncc(C(F)(F)F)c(N2CCC[C@](C)(O)C2)n1 (stereo partly shown)	NUAK family SNF1-like kinase 2 (NUAK2, Homo sapiens, UniProt Q9H093)	binding	–	competition with immobilised ligand	1 µM	remaining binding	26%
O=C(Nc1ccc(Cl)c(F)c1)c1ccc2c(c1)C(=O)NC2=O	MAOB	enzyme activity	inhibitor	–	1 µM	inhibition	87%
C1=C/COCc2cc(ccc2OCCN2CCCC2)Nc2nccc(n2)-c2cccc(c2)COC/1	HCK	binding	–	–	0.1 µM	remaining binding	100%
C#Cc1cc(-c2cc(Nc3nc(N[C@@H](C)c4ccc(F)cn4)ncc3Cl)n[nH]2)ccc1C=O	Dual specificity tyrosine-phosphorylation-regulated kinase 4 (DYRK4, Homo sapiens, UniProt Q9NR20)	enzyme activity	inhibitor	–	0.2 µM	inhibition	4.78%
O=C(Nc1cc(Cl)cc(Cl)c1)c1ccc2c(c1)C(=O)NC2=O	MAOB	enzyme activity	inhibitor	–	1 µM	inhibition	89.3%
CCCCC(=O)Nc1ccc(-c2ccc3ncn(CCC)c(=O)c3c2)cn1	HCK	binding	–	competition with immobilised ligand	0.5 µM	remaining binding	98%
Nc1ncnc2c1ncn2[C@@H]1O[C@H](COP(=O)(O)OP(=O)(O)OP(=O)(O)O)[C@@H](O)[C@H]1O	GUK1 (Homo sapiens, UniProt Q16774)	enzyme activity	substrate	–	–	Km	102 µM
O=C(Nc1ccc(F)c(F)c1)c1ccc2c(c1)C(=O)NC2=O	MAOB	enzyme activity	inhibitor	–	1 µM	inhibition	90.6%
